The text below walks through data of ChEMBL document CHEMBL3856284, “Discovery, design and synthesis of 6H-anthra[1,9-cd]isoxazol-6-one scaffold as G9a inhibitor through a combination of shape-based virtual screening and structure-based molecular modification” (Bioorg Med Chem, 2016).

Activity calls are given as the source filed them. The calls are words filed in the database; no cut-off is given here.

Data set [1] in a line: Antiproliferative activity against human MCF7 cells assessed as inhibition of cell viability after 72 hrs by MTT assay. Type of data set: functional, cell-based. To be noted: MCF7, 72 h. Background: Tetrazolium dyes change colour on reduction, which living cells bring about.
Data set [2] relates to MCF7. Kind of data set: Induction of apoptosis in human MCF7 cells assessed as viable cells at 2 uM after 48 hrs by annexin V staining-based flow cytometric analysis (reference value: 82.85%). Type of data set: functional. Particulars: MCF7, 48 h, read-out: Activity. Background: In flow cytometry, cells or beads pass a laser one at a time.
The subject of data set [3] is MCF7. Kind of data set: Induction of apoptosis in human MCF7 cells assessed as early apoptotic cells at 4 uM after 48 hrs by annexin V staining-based flow cytometric analysis (reference value: 0.5%). Type of data set: functional.
Data set [4] relates to MCF7. Kind of data set: Induction of apoptosis in human MCF7 cells assessed as late apoptotic cells at 4 uM after 48 hrs by annexin V staining-based flow cytometric analysis (reference value: 11%). Type of data set: functional.
Data set [5] deals with T1, Histone-lysine N-methyltransferase EHMT2 (Homo sapiens) (UniProt Q96KQ7).
T1 sequence (whole entry): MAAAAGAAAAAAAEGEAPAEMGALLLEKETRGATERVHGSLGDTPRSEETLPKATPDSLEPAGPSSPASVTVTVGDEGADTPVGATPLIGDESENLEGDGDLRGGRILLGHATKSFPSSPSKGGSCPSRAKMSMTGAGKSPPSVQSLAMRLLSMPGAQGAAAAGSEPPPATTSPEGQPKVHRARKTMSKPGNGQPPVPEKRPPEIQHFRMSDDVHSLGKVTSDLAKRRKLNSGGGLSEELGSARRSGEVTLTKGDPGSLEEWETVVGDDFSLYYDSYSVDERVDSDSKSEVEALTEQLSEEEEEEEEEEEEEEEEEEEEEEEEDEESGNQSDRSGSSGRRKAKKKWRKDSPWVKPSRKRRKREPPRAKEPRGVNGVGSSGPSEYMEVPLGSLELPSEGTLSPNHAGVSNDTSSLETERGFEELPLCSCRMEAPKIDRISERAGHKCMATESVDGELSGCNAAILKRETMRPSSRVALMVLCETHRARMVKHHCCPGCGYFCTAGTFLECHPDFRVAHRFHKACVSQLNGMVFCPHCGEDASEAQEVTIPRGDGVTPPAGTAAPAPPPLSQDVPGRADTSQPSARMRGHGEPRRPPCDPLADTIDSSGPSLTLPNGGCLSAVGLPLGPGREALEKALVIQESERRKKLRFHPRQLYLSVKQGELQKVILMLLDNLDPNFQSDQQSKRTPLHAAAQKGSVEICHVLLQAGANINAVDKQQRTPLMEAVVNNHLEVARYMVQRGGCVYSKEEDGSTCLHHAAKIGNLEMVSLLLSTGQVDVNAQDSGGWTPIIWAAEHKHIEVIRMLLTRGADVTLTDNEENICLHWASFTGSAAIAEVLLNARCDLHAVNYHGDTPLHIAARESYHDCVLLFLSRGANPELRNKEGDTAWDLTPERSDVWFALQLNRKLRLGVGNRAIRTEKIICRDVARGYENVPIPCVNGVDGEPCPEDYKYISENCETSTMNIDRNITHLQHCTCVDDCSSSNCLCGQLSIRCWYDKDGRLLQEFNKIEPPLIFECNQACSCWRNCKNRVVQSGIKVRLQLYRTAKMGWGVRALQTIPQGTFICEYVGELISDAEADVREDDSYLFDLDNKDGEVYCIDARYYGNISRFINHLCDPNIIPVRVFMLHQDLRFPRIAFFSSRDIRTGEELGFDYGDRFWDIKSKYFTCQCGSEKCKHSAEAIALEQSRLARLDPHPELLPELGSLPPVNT
Kind of data set: Inhibition of G9a in human MCF7 cells assessed as decrease in trimethylation level of H3K9 after 48 hrs by Western blot method. Type of data set: cell-based.

The test system of data set [6] is MCF7. Kind of data set: Induction of phenotypic changes in human MCF7 cells assessed as round in shape at 8 uM after 24 hrs by inverted light microscopic method. Type of data set: functional, cell-based. In short, it runs like this: (§1)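 MCF-7 cells were incubated 24 h with 2, 4 or 8 µM compound, with an untreated group as control. Cell morphology (distortion, blebbing, shrinkage, rounding, necrosis) was examined under an inverted light microscope at ×200.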

The nature of data set [7]: Antiproliferative activity against human HepG2 cells assessed as inhibition of cell viability after 72 hrs by MTT assay. Particulars: HepG2, 72 h. Type of data set: functional, cell-based.
The subject of data set [8] is MCF7. Kind of data set: Induction of phenotypic changes in human MCF7 cells assessed as membrane blebbing at 4 uM after 24 hrs by inverted light microscopic method. Type of data set: functional, cell-based. In short, it runs like this: as §1
Data set [9] deals with MCF7. Kind of data set: Induction of apoptosis in human MCF7 cells assessed as necrotic cells at 8 uM after 48 hrs by annexin V staining-based flow cytometric analysis (reference value: 5.65%). Type of data set: functional.
Data set [10] addresses T1, Histone-lysine N-methyltransferase EHMT2 (Homo sapiens). Kind of data set: Inhibition of G9a in human MCF7 cells assessed as decrease in dimethylation level of H3K9 at […] after 48 hrs by Western blot method. Type of data set: cell-based. Background: A western blot detects proteins with antibodies after separation by electrophoresis.
Data set [11] relates to MCF7. Kind of data set: Induction of phenotypic changes in human MCF7 cells at 2 uM after 24 hrs by inverted light microscopic method. Type of data set: functional, cell-based. In outline: as §1
The test system of data set [12] is Mus musculus. Kind of data set: Half life in mouse at 10 mg/kg, po after 5 mins to 24 hrs by LC-MS/MS analysis. To be noted: in vivo.
Data set [13] relates to Mus musculus. Kind of data set: Tmax in mouse at 10 mg/kg, iv after 2 mins to 24 hrs by LC-MS/MS analysis. To be noted: in vivo.
Data set [14] deals with MCF7. Kind of data set: Induction of apoptosis in human MCF7 cells assessed as viable cells at 4 uM after 48 hrs by annexin V staining-based flow cytometric analysis (reference value: 82.85%). Type of data set: functional. Particulars: MCF7, 48 h, read-out: Activity.
The test system of data set [15] is MCF7. Kind of data set: Induction of phenotypic changes in human MCF7 cells assessed as shrinkage at 4 uM after 24 hrs by inverted light microscopic method. Type of data set: functional, cell-based. In short, it runs like this:
as §1

The subject of data set [16] is MCF7. Kind of data set: Induction of apoptosis in human MCF7 cells assessed as early apoptotic cells at 2 uM after 48 hrs by annexin V staining-based flow cytometric analysis (reference value: 0.5%). Type of data set: functional.
In data set [17] the test system is MCF7. Kind of data set: Induction of apoptosis in human MCF7 cells assessed as early apoptotic cells at 8 uM after 48 hrs by annexin V staining-based flow cytometric analysis (reference value: 0.5%). Type of data set: functional.

The term IC50 denotes the midpoint of a concentration-inhibition curve. The half-life is the time in which the quantity being followed falls by half. Low readings indicate fast loss, high ones slow loss. In general, Tmax refers to the time from dosing to the highest level. `O=C1c2ccccc2-c2onc3c(N4CCCCC4)cc(NCCN4CCCC4)c1c23`: the IC50 stood at 4.52 µM in data set [1] and 7.93 µM in data set [7]. Further, the viability at 2 µM in data set [2] was found to be 78.2%. Moreover, the Activity was 0.8% in data set [3]; 26.05% in [4]; 0.75% in data set [9]; 0.3% in data set [16]; 2.75% in data set [17]. In addition, the inhibition result in data set [5] was “Dose-dependent effect”. In addition, the outcome in [6], in data set [8], in data set [11] and in [15] was Active. The inhibition result in data set [10] is “Active”. Also, in data set [12], the half-life was 4 h. Besides, in data set [13], the time to peak (Tmax) was determined as 7.2 min. Moreover, in data set [14], the viability at 4 µM came to 70%.
